# From ChEMBL document CHEMBL1649390, “New (RS)-benzoxazepin-purines with antitumour activity: The chiral switch from (RS)-2,6-dichloro-9-[1-(p-nitrobenzenesulfonyl)-1,2,3,5-tetrahydro-4,1-benzoxazepin-3-yl]-9H-purine” (Eur J Med Chem, 2011)
# Legend:
# [1] = test system: MCF7; test: Cytotoxicity against human MCF7 cells expressing wild type p53 and ras mutant […]; assay type: functional, cell-based
# [2] = test system: MDA-MB-231; test: Cytotoxicity against human MDA-MB-231 cells expressing high level of p53 […]; assay type: functional, cell-based
# [3] = Cytotoxicity against human MCF10A cells […] by SRB assay; assay type: cell-based; conditions: MCF-10A
# [4] = Therapeutic index, ratio of IC50 for human MCF10A cells to IC50 for human MCF7 cells expressing wild type p53 and ras mutant; assay type: cell-based; conditions: MCF10A cells versus MCF7 cells (wild type p53, ras mutant), read-out: Ratio IC50
# Method in brief: (§1)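 Ratio of IC50 in non-tumour MCF-10A to IC50 in the tumour line, both from the SRB growth assay described for cytotoxicity.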
# [5] = Therapeutic index, ratio of IC50 for human MCF10A cells to IC50 for human MDA-MB-231 cells expressing high level of p53; assay type: cell-based; conditions: MCF10A cells versus MDA-MB-231 cells (high level of p53), read-out: Ratio IC50; method in brief: as §1
# [6] = test system: MCF7; test: Induction of apoptosis in human MCF7 cells assessed as cell viability at IC50 concentration after 24 hrs using V-FITC and propidium iodide staining by flow cytometry (reference value: 90.42 +/- 0.63 %); assay type: functional
# [7] = test system: MCF7; test: Induction of apoptosis in human MCF7 cells assessed as necrotic cells at IC50 concentration after 24 hrs using V-FITC and propidium iodide staining by flow cytometry (reference value: 9.55 +/- 0.21 %); assay type: functional
# [8] = test system: MCF7; test: Induction of apoptosis in human MCF7 cells assessed as early apoptotic cells at IC50 concentration after 24 hrs using V-FITC and propidium iodide staining by flow cytometry relative to control; assay type: functional
# [9] = test system: MCF7; test: Induction of apoptosis in human MCF7 cells assessed as late apoptotic cells at IC50 concentration after 24 hrs using V-FITC and propidium iodide staining by flow cytometry (reference value: 0.03 +/- 0.01 %); assay type: functional
# [10] = test system: MCF7; test: Induction of apoptosis in human MCF7 cells assessed as necrotic cells at IC50 concentration after 48 hrs using V-FITC and propidium iodide staining by flow cytometry (reference value: 12.61 +/- 7.50 %); assay type: functional
# [11] = test system: MCF7; test: Induction of apoptosis in human MCF7 cells assessed as early apoptotic cells at IC50 concentration after 48 hrs using V-FITC and propidium iodide staining by flow cytometry relative to control; assay type: functional
# [12] = test system: MCF7; test: Induction of apoptosis in human MCF7 cells assessed as late apoptotic cells at IC50 concentration after 24 hrs using V-FITC and propidium iodide staining by flow cytometry (reference value: 1.11 +/- 0.24 %); assay type: functional
# [13] = test system: MCF7; test: Induction of apoptosis in human MCF7 cells assessed as viable cells at IC50 concentration after 48 hrs using V-FITC and propidium iodide staining by flow cytometry (reference value: 86.26 +/- 7.25 %)
# [14] = Cell cycle arrest in human MCF10A cells assessed as accumulation at G0/G1 phase after 48 hrs using propidium iodide staining by flow cytometry (reference value: 65.70 +/- 1.14 %); assay type: ADME, cell-based; conditions: mcf-10a
# [15] = Cell cycle arrest in human MCF10A cells assessed as accumulation at G2/M phase after 48 hrs using propidium iodide staining by flow cytometry (reference value: 12.55 +/- 0.68 %); assay type: ADME, cell-based; conditions: mcf-10a
# [16] = Cell cycle arrest in human MCF10A cells assessed as accumulation at S phase after 48 hrs using propidium iodide staining by flow cytometry (reference value: 21.78 +/- 0.46 %); assay type: ADME, cell-based; conditions: mcf-10a
# [17] = test system: MCF7; test: Cell cycle arrest in human MCF7 cells assessed as accumulation at G0/G1 phase after 48 hrs using propidium iodide staining by flow cytometry (reference value: 89.88 +/- 1.73 %); assay type: functional
# [18] = test system: MCF7; test: Cell cycle arrest in human MCF7 cells assessed as accumulation at G2/M phase after 48 hrs using propidium iodide staining by flow cytometry (reference value: 1.57 +/- 2.12 %); assay type: functional
# [19] = test system: MCF7; test: Cell cycle arrest in human MCF7 cells assessed as accumulation at S phase after 48 hrs using propidium iodide staining by flow cytometry (reference value: 8.55 +/- 0.40 %); assay type: functional
# [20] = test system: MDA-MB-231; test: Cell cycle arrest in human MDA-MB-231 cells assessed as accumulation at G0/G1 phase after 48 hrs using propidium iodide staining by flow cytometry (reference value: 42.06 +/- 0.01 %); assay type: functional
# [21] = test system: MDA-MB-231; test: Cell cycle arrest in human MDA-MB-231 cells assessed as accumulation at G2/M phase after 48 hrs using propidium iodide staining by flow cytometry (reference value: 31.59 +/- 0.03 %); assay type: functional
# [22] = test system: MDA-MB-231; test: Cell cycle arrest in human MDA-MB-231 cells assessed as accumulation at S phase after 48 hrs using propidium iodide staining by flow cytometry (reference value: 26.35 +/- 0.03 %); assay type: functional
SMILES,IC50 [1] [µM],IC50 [2] [µM],IC50 [3] [µM],selectivity ratio [4],selectivity ratio [5],Activity [6] [%],Activity [7] [%],Activity [8] [%],Activity [9] [%],Activity [10] [%],Activity [11] [%],Activity [12] [%],viability [13] [%],other results
O=[N+]([O-])c1ccccc1S(=O)(=O)N1CC(n2cnc3c(Cl)nc(Cl)nc32)OCc2ccccc21 (racemic),0.383,0.28,1.53,4,5.5,91.65,8.33,0.01,0.01,3.43,19.61,2.64,74.31,–
Cc1cn(C2CS(=O)(=O)c3ccccc3CO2)c(=O)[nH]c1=O (racemic),12.7,–,–,–,–,–,–,–,–,–,–,–,–,–
O=[N+]([O-])c1ccccc1S(=O)(=O)N1CC(n2cnc3nc(Cl)nc(Cl)c32)OCc2ccccc21 (racemic),0.99,0.318,1.27,1.27,4,95.03,4.94,0.02,0.02,2.48,13.93,3.8,79.78,–
Nc1ccccc1S(=O)(=O)N1CC(n2cnc3c(Cl)nc(Cl)nc32)OCc2ccccc21 (racemic),0.82,0.467,1.52,1.85,3.25,82.1,17.61,0.02,0.28,1.99,18.89,2.77,76.34,–
c1ccc(Sc2nc(Sc3ccccc3)c3ncn(C4CNc5ccccc5CO4)c3n2)cc1 (racemic),9.71,–,–,–,–,87.29,12.68,0,0.07,4.98,18.64,4.52,71.84,–
O=[N+]([O-])c1ccccc1S(=O)(=O)N1CC(n2cnc3c(I)nc(Cl)nc32)OCc2ccccc21 (racemic),0.61,0.256,0.351,0.57,1.37,92.22,7.69,0,0.08,8.08,24.27,9.33,58.32,Activity [14]: 66.69%; Activity [15]: 11.34%; Activity [16]: 21.98%; Activity [17]: 84.1%; Activity [18]: 6.38%; Activity [19]: 9.53%; Activity [20]: 40.38%; Activity [21]: 30.3%; Activity [22]: 28.82%
Cc1cn(C2CN(S(=O)(=O)c3ccc([N+](=O)[O-])cc3)c3ccccc3CO2)c(=O)[nH]c1=O (stereo not drawn),39.8,–,–,–,–,–,–,–,–,–,–,–,–,–
O=c1[nH]cc(F)c(=O)[nH]1 [FLUOROURACIL],–,–,–,–,–,–,–,–,–,–,–,–,–,Activity [14]: 34.2%; Activity [15]: 9.56%; Activity [16]: 55.74%; Activity [17]: 87.4%; Activity [18]: 8.06%; Activity [19]: 6.06%; Activity [20]: 38.98%; Activity [21]: 25.63%; Activity [22]: 35.39%
Cc1cn(C2CN(S(=O)(=O)c3ccccc3[N+](=O)[O-])c3ccccc3CO2)c(=O)[nH]c1=O (racemic),45.2,–,–,–,–,–,–,–,–,–,–,–,–,–
O=[N+]([O-])c1ccc(S(=O)(=O)N2C[C@H](n3cnc4c(Cl)nc(Cl)nc43)OCc3ccccc32)cc1,0.19,0.11,–,–,–,88.56,10.23,0.68,0.51,2.94,41.99,10.51,44.55,Activity [14]: 65.33%; Activity [15]: 12.68%; Activity [16]: 22%; Activity [17]: 87.22%; Activity [18]: 1.22%; Activity [19]: 11.06%; Activity [20]: 50.78%; Activity [21]: 46.24%; Activity [22]: 2.98%
Cc1cn(C2C[S+]([O-])c3ccccc3CO2)c(=O)[nH]c1=O (racemic),30.1,–,–,–,–,–,–,–,–,–,–,–,–,–
COC(CN(c1ccccc1CO)S(=O)(=O)c1ccc([N+](=O)[O-])cc1)n1cnc2c(Cl)nc(Cl)nc21 (racemic),0.355,0.409,1.86,5.25,4.55,94.76,4.88,0.02,0.18,4.81,43.3,2.17,49.71,–
O=[N+]([O-])c1ccccc1S(=O)(=O)N1CC(n2cnc3c(Br)ncnc32)OCc2ccccc21 (racemic),3.62,–,–,–,–,91.95,8.04,0,0,3.76,24.43,4.19,67.6,–
O=S(=O)(c1ccccc1NO)N1CC(n2cnc3c(Cl)nc(Cl)nc32)OCc2ccccc21 (racemic),1.53,0.487,1.23,0.8,2.53,90.86,9.11,0,0.11,5.52,18.73,4.92,70.82,–
Clc1nc(Sc2ccccc2)c2ncn(C3CNc4ccccc4CO3)c2n1 (racemic),13.8,–,–,–,–,83.09,7.55,0.07,0.07,4.01,15.81,3.88,76.3,–
O=[N+]([O-])c1ccc(S(=O)(=O)N2C[C@@H](n3cnc4c(Cl)nc(Cl)nc43)OCc3ccccc32)cc1,0.1,0.11,–,–,–,89.36,10.37,0.1,0.34,1.84,28.82,5.35,63.98,Activity [14]: 64.22%; Activity [15]: 10.76%; Activity [16]: 25.02%; Activity [17]: 89.02%; Activity [18]: 3.1%; Activity [19]: 7.88%; Activity [20]: 39.97%; Activity [21]: 30.67%; Activity [22]: 29.37%
O=[N+]([O-])c1ccc(S(=O)(=O)N2CC(n3cnc4c(Br)ncnc43)OCc3ccccc32)cc1 (racemic),1.23,–,–,–,–,95.7,4.26,0.01,0.01,10.92,35.64,2.4,51.04,–
CC(=O)O[C@H]1C(=O)[C@@]2(C)[C@H]([C@H](OC(=O)c3ccccc3)[C@]3(O)C[C@H](OC(=O)[C@H](O)[C@@H](NC(=O)c4ccccc4)c4ccccc4)C(C)=C1C3(C)C)[C@]1(OC(C)=O)CO[C@@H]1C[C@@H]2O [PACLITAXEL],–,–,–,–,–,–,–,–,–,–,–,–,–,Activity [14]: 36.76%; Activity [15]: 23.5%; Activity [16]: 39.75%; Activity [17]: 62.48%; Activity [18]: 18.5%; Activity [19]: 19.01%; Activity [20]: 100%; Activity [21]: 0%; Activity [22]: 0%
